Shown are actives, neighbours in structure and some others; about 2.3% of the full set was active somewhere.
TRPC6 act – activates the mouse TRPC6 cation channel. HEK293-TRPC6 membrane potential dye fluorescence; active compounds read high. B-score at 10 µM. AID 2550. 310,000 tested, 0.13% active;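 active means B-score of the integrated fluorescence ratio above library mean plus 3 SD, and starting fluorescence ratio within library mean plus 5 SD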;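 further: higher score means more depolarization so channel activation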
Target sequence (Q61143 whole entry, looked up): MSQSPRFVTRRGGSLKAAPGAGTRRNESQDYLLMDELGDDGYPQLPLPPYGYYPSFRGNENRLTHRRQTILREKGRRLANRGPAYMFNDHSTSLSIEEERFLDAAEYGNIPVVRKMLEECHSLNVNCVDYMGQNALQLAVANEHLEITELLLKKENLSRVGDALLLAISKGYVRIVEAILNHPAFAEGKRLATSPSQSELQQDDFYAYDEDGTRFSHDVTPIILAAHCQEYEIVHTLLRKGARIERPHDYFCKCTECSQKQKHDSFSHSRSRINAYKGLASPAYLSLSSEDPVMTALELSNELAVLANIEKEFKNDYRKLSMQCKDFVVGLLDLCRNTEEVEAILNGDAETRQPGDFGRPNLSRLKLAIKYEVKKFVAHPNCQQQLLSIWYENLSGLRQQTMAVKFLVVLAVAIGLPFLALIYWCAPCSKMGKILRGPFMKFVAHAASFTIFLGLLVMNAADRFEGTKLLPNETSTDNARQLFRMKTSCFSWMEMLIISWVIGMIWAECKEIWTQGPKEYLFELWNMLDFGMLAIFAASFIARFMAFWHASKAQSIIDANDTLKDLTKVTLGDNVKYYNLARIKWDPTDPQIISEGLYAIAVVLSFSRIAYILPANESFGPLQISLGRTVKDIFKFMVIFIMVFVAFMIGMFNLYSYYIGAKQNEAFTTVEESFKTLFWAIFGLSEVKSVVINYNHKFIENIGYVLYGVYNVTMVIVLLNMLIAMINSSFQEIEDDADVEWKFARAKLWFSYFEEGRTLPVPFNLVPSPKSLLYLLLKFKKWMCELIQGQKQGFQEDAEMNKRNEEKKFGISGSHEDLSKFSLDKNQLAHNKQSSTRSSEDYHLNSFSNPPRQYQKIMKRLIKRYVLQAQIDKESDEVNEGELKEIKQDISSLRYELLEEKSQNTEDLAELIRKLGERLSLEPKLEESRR
TRPC4 act – TRPC4 (mouse) channel activation; Q9QUQ5; HEK293 TRPC4beta/mu-opioid, Fluo4 calcium fluorescence; active compounds read high; B-score at 10 µM; 310,000 tested, 0.49% active; AID 2237;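 active means B-score above 5 SD of library B-scores, and initial fluorescence ratio not above library mean plus 5 SD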;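 further: positive B-score marks a calcium rise read as TRPC4 activation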
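Assay system – TRPC4beta and mu-opioid receptor HEK293 stable cells · Measured by – Fluo4 fluorescence, kinetic · Schedule – dye loading 45 min room temperature, 110 s kinetic read · Read-out – B-scored integrated calcium fluorescence ratio · Controls – buffer and maximal DAMGO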
TRPC6 inhibitor – mouse TRPC6 channel inhibition; HEK293-TRPC6, membrane potential dye, ACh-evoked depolarization; active compounds read low; B-score at 10 µM; 310,000 tested, 1.1% active; Q61143;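 active means B-score under library mean minus 3 SD, initial fluorescence not abnormally high, positive integrated signal ratio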;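 further: B-score derived from integrated fluorescence ratio over the kinetic read; more negative B-score means stronger inhibition of depolarization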
TRPC4 inh – blocks the mouse TRPC4 cation channel; Q9QUQ5; HEK293 TRPC4beta/mu-opioid, DAMGO-evoked Fluo4 calcium flux; active compounds read low; B-score at 10 µM; 300,000 tested, 0.39% active; AID 2247;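 active means B-score over 3 SD under the library average, no early fluorescence shift, positive overall ratio signal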
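Assay system: HEK293 cells with stable TRPC4beta plus mu-opioid receptor expression. Dosing: single dose. Measured by: Fluo4 Ca2+ flux fluorescence. Also added: DAMGO in two steps, submaximal then maximal. Read-out: B score from integrated Fluo4 fluorescence ratio.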
TRPC4 PAM – TRPC4 (mouse) allosteric potentiation; HEK293 TRPC4beta/mu-opioid, DAMGO EC20, Fluo-4 Ca2+ flux; active compounds read high; B-score at 10 µM; 310,000 tested, 0.42% active;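 active means B-score of calcium response area above 5 SD of library B-scores, with initial fluorescence ratio within 5 SD of library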;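 further: B-score of integrated fluorescence ratio over time as area under calcium response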
TRPC4 sel inh 2 – second selectivity test of TRPC6 inhibitors: effect on mouse TRPC4. inhibition, % at 10 µM. 920 tested, 42% active. shares compounds with TRPC6 inhibitor. HEK293 TRPC4/MOR, membrane potential dye fluorescence; channel activated by saturating DAMGO dose;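 active means compounds whose fluorescence signal differed from control wells by over 3 SD, either direction, in both duplicate plates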
TRPC4 spec – selectivity of TRPC6 inhibitors: effect on mouse TRPC4 | activity change, negative = inhibition, % at 10 µM | 920 tested, 61% active | shares compounds with TRPC6 inhibitor | HEK293 TRPC4/mu-opioid, membrane potential fluorescence;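 active means rise or fall in signal beyond 3 SD of buffer-only wells in both replicate plates, either sign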;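 further: integrated kinetic ratio of fluorescence range over baseline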
HEK293 MPD ctr 2-1 – second counter-screen for TRPC6 inhibitors: parental HEK293 cells. signal change vs control, % at 10 µM. shares compounds with TRPC6 inhibitor. 920 tested, 31% active. parental HEK293 membrane potential dye fluorescence; maximal acetylcholine challenge after compound addition;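 active means membrane potential signal moving either way by over 3 SD of the maximum-effect control, in both duplicate plates, meaning non-specific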
HEK293 MPD ctr-1 – checks TRPC6 inhibitor effects in parental HEK293 cells; shares compounds with TRPC6 inhibitor; membrane potential signal change, % at 10 µM; 920 tested, 60% active; AID 2780; parental HEK293 membrane potential dye fluorescence;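 active means membrane potential signal shifting up or down by more than 3 SD of buffer-only wells, on both duplicate plates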
HEK293 MPD ctr-2 – counter-screen for TRPC6 modulators: effect in parental HEK293 cells. membrane potential signal change, % at 10 µM. membrane potential dye fluorescence. 2,400 tested, 51% active. shares compounds with TRPC6 inhibitor;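 active means membrane potential signal moves up or down beyond 5 SD from buffer-only wells, on both duplicate plates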
HEK293 MPD ctr 2-2 – second check of TRPC6 modulator effects in parental HEK293 cells | shares compounds with TRPC6 inhibitor | inhibition, % at 10 µM | 2,400 tested, 14% active | membrane potential dye fluorescence; after compound, maximal acetylcholine stimulation;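 active means membrane potential signal drops by more than 5 SD from the mean control signal, in both duplicate plates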;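 further: plate controls were acetylcholine ECmax control wells for no effect and buffer only wells for full effect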
TRPC4 ctr mod – mouse TRPC4 off-target activity of TRPC6 modulators; shares compounds with TRPC6 inhibitor; HEK293 TRPC4/mu-opioid, membrane potential fluorescence; percent change from control (negative = decrease, positive = increase), % at 10 µM; 2,400 tested, 69% active; AID 488927;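 active means membrane potential signal moved up or down beyond 5 SD of buffer control wells, in both duplicate plates, actives on both sides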;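 further: plate controls were assay buffer wells for no effect and DAMGO maximal-effect wells for full effect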
TRPC4/MOR inh 2 – mouse TRPC4 off-target activity of TRPC6 modulators, second screen | shares compounds with TRPC6 inhibitor | HEK293 TRPC4/mu-opioid, membrane potential dye fluorescence; stimulated with maximal-effect DAMGO | inhibition, % at 10 µM | 2,400 tested, 55% active | AID 488928;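 active means drop in membrane potential signal beyond 5 SD of the control wells in both duplicate plates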;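 further: TRPC4 counter screen for TRPC6 hits run under conditions tuned for TRPC6 not TRPC4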
TRPC6 block conf – mouse TRPC6 inhibitor confirmation. shares compounds with TRPC6 inhibitor. HEK293-TRPC6, membrane potential dye, ACh-evoked depolarization. inhibition, % at 10 µM. 3,300 tested, 43% active. AID 488960;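 active means fluorescence ratio falls more than 5 SD below the full-stimulation control mean, in both duplicate runs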;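 further: integrated fluorescence ratio of peak minus minimum over baseline after agonist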
TRPC6 act conf – confirmation of mouse TRPC6 activators; shares compounds with TRPC6 inhibitor; 2,800 tested, 11% active; HEK293-TRPC6 membrane potential dye fluorescence, FDSS; activation, % at 10 µM;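 active means ratio signal rise beyond 5 SD above unstimulated control wells' mean, seen in both duplicate runs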;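 further: plate controls were buffer EC0 wells for no effect and acetylcholine ECmax response for full effect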
* marks the source's active call; other numbers are inactive results.

Results for Cc1ccc(CNC(=O)c2cnc3ccccc3n2)cc1 ?
TRPC6 act: inactive; TRPC4 act: inactive; TRPC6 inhibitor: inactive; TRPC4 inh: inactive; TRPC4 PAM: inactive

What do the screens show for `COc1ccc(N2CCN(C(=O)c3ccc(F)cc3)CC2)c([N+](=O)[O-])c1`?
TRPC6 act: inactive; TRPC4 act: inactive; TRPC6 inhibitor: inactive; TRPC4 inh: inactive; TRPC4 PAM: inactive

What do the screens show for `C(#Cc1ccccc1)C[N+]1(CC#Cc2cccc3ccccc23)CCCC1`?
TRPC6 act: inactive; TRPC4 act: inactive; TRPC6 inhibitor: -5.5*; TRPC4 inh: inactive; TRPC4 PAM: inactive; HEK293 MPD ctr-2: inactive; HEK293 MPD ctr 2-2: inactive; TRPC4 ctr mod: -14%*; TRPC4/MOR inh 2: inactive; TRPC6 block conf: inactive; TRPC6 act conf: inactive

What do the screens show for `Cc1ccccc1C(OCCN(C(C)C)C(C)C)c1ccccc1` (stereo not given)?
TRPC6 act: inactive; TRPC4 act: inactive; TRPC6 inhibitor: -5*; TRPC4 inh: inactive; TRPC4 PAM: inactive; HEK293 MPD ctr-2: 209%*; HEK293 MPD ctr 2-2: 88%*; TRPC4 ctr mod: 44%*; TRPC4/MOR inh 2: 44%*; TRPC6 block conf: 80%*

Results for COC(=O)CSc1cccc2c1C(=O)CC2c1ccccc1 (stereo not given) ?
TRPC6 act: inactive; TRPC4 act: inactive; TRPC6 inhibitor: -7.7*; TRPC4 inh: inactive; TRPC4 PAM: inactive; TRPC4 sel inh 2: inactive; TRPC4 spec: 1.9%*; HEK293 MPD ctr 2-1: inactive; HEK293 MPD ctr-1: 3.3%*; TRPC6 block conf: inactive

What do the screens show for `CCSc1ccc2cc(OC)ccc2[n+]1CC`?
TRPC6 act: inactive; TRPC4 act: inactive; TRPC6 inhibitor: -7.6*; TRPC4 inh: inactive; TRPC4 PAM: inactive; TRPC4 sel inh 2: 76%*; TRPC4 spec: -21%*; HEK293 MPD ctr 2-1: 39%*; HEK293 MPD ctr-1: -314%*; TRPC6 block conf: 62%*; TRPC6 act conf: inactive

What do the screens show for `CC1CC(OC(=O)C(O)c2ccccc2)CC(C)(C)N1C` (stereo not given)?
TRPC6 act: inactive; TRPC4 act: inactive; TRPC6 inhibitor: -5.7*; TRPC4 inh: inactive; TRPC4 PAM: inactive; HEK293 MPD ctr-2: inactive; HEK293 MPD ctr 2-2: inactive; TRPC4 ctr mod: 8.5%*; TRPC4/MOR inh 2: inactive; TRPC6 block conf: 56%*; TRPC6 act conf: inactive

Results for Cc1ccc2nc3ccc(N4CCCC4)nn3c(=O)c2c1 ?
TRPC6 act: inactive; TRPC4 act: inactive; TRPC6 inhibitor: -6.9*; TRPC4 inh: inactive; TRPC4 PAM: inactive; TRPC4 sel inh 2: inactive; TRPC4 spec: -25%*; HEK293 MPD ctr 2-1: 42%*; HEK293 MPD ctr-1: -324%*; TRPC6 block conf: inactive; TRPC6 act conf: inactive

How did Cc1cccn2c(=O)c3cc(C(=O)NC4CCCC4)c(=N)n(CCCN4CCOCC4)c3nc12 do in these assays?
TRPC6 act: inactive; TRPC4 act: inactive; TRPC6 inhibitor: inactive; TRPC4 inh: inactive; TRPC4 PAM: inactive

How did CCc1ccc(NC(=O)C2CCCN(S(=O)(=O)c3cnc[nH]3)C2)cc1 (stereo not given) do in these assays?
TRPC6 act: inactive; TRPC4 act: inactive; TRPC6 inhibitor: -6.1*; TRPC4 inh: inactive; TRPC4 PAM: inactive; HEK293 MPD ctr-2: inactive; HEK293 MPD ctr 2-2: inactive; TRPC4 ctr mod: inactive; TRPC4/MOR inh 2: inactive; TRPC6 block conf: inactive; TRPC6 act conf: inactive

Results for CCCCCCCCCCn1ccc(=N)cc1 ?
TRPC6 act: inactive; TRPC4 act: inactive; TRPC6 inhibitor: -9.1*; TRPC4 inh: inactive; TRPC4 PAM: inactive; TRPC4 sel inh 2: inactive; TRPC4 spec: inactive; HEK293 MPD ctr 2-1: inactive; HEK293 MPD ctr-1: inactive; TRPC6 block conf: 56%*; TRPC6 act conf: inactive

How did CC1(C)CC(=O)c2c(O)cc(O)cc2O1 do in these assays?
TRPC6 act: inactive; TRPC4 act: inactive; TRPC6 inhibitor: inactive; TRPC4 inh: inactive; TRPC4 PAM: inactive

What do the screens show for `CN(NS(=O)(=O)c1ccc(Cl)cc1)c1nc(C(F)(F)F)nc2ccccc12`?
TRPC6 act: inactive; TRPC4 act: inactive; TRPC6 inhibitor: -5.6*; TRPC4 inh: inactive; TRPC4 PAM: inactive; HEK293 MPD ctr-2: inactive; HEK293 MPD ctr 2-2: inactive; TRPC4 ctr mod: inactive; TRPC4/MOR inh 2: inactive; TRPC6 block conf: inactive; TRPC6 act conf: inactive

What do the screens show for `CN(C)CCCN1C(=O)c2cccc3c(Br)ccc(c23)C1=O`?
TRPC6 act: inactive; TRPC4 act: inactive; TRPC6 inhibitor: -9.6*; TRPC4 inh: inactive; TRPC4 PAM: inactive; HEK293 MPD ctr-2: inactive; HEK293 MPD ctr 2-2: 87%*; TRPC4 ctr mod: -32%*; TRPC4/MOR inh 2: 80%*; TRPC6 block conf: 80%*; TRPC6 act conf: inactive
